GSTO1 inh – inhibitors of recombinant GSTO1, primary screen, counter-screen for RBBP9 inhibitor project, biochemical, fluorescence polarization. Glutathione S-transferase omega-1 (Homo sapiens), P78417. activity-based probe fluorescence polarization. inhibition, % at 5.96 µM. 300,000 tested, 1.1% active. AID 1974, 2009;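 active = inhibition above the campaign mean inhibition plus 3 SD, cut at about 35% in these data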;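 also: 0% = GSTO1-1 with DMSO and 100% = wells lacking GSTO1-1 enzyme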
TDP2 inh – human TDP2 enzyme inhibitors, primary screen, biochemical, epi absorbance, recombinant enzyme; 370,000 tested, 0.34% active; inhibition, % at 12.8 µM; AID 720702, 2013; Tyrosyl-DNA phosphodiesterase 2 (Homo sapiens), O95551; T5PNP hydrolysis, p-nitrophenol absorbance 415 nm;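 active = inhibition above the mean of all tested compounds plus 3 SD, set per campaign, cut at about 25% in these data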;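 also: 0% = DMSO with enzyme and 100% = buffer with substrate but no TDP2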
Target sequence (O95551 whole entry, looked up): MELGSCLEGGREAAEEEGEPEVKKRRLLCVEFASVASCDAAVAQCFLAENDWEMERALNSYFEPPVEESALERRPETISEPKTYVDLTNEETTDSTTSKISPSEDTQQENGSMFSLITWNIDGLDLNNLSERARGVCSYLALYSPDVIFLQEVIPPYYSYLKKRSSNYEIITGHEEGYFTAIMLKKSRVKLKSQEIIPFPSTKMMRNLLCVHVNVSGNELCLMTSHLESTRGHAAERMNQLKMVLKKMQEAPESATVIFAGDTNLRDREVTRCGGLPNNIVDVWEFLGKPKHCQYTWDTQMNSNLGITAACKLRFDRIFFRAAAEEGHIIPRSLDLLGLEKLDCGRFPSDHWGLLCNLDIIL
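System: recombinant human TDP2 / Amount: 120 nM TDP2 per well / Also added: 5 mM T5PNP chromogenic substrate / Doses: 12.8 µM single point, 1% DMSO / Incubation: 2 h at 37 °C / Detection: p-Nitrophenol epi absorbance / Evaluation: % inhibition relative to enzyme-containing and enzyme-free wells / Repeats: singlicate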
PP1 inh – PP1-alpha phosphatase inhibitors, primary screen, counter-screen for PP5 inhibitor project, biochemical, fluorescence, OMFP substrate, single point; 320,000 tested, 0.9% active; AID 2235, 2010; Serine/threonine-protein phosphatase PP1-alpha catalytic subunit (Homo sapiens), P62136; purified PP1alpha; inhibition, % at 6.7 µM;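 active = inhibition above the mean inhibition of all tested compounds plus 3 SD, computed separately for each screening campaign, cut at about 15% in these data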
Target sequence (P62136 whole entry, looked up): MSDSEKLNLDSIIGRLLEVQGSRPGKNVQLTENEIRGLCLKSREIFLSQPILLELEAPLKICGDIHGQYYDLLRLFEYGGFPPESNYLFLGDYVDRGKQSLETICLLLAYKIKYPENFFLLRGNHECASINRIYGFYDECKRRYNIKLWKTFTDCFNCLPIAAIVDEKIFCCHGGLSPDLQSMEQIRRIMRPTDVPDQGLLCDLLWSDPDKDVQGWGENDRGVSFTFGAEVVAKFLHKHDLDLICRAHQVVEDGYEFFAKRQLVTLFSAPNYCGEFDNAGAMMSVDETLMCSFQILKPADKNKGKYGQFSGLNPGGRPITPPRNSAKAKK
PP5 inh – PP5 phosphatase inhibitors, primary screen, biochemical, fluorescence; Serine/threonine-protein phosphatase 5 (Homo sapiens), P53041; inhibition, % at 6.7 µM; purified PP5c, OMFP substrate fluorescence; 320,000 tested, 0.18% active;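 active = inhibition above the campaign's mean inhibition across all tested compounds plus 3 SD, cut at about 9.5% in these data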;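 also: 0% = DMSO only and 100% = 100 µM cantharidin control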
Apaf1 inhib – inhibitors of human Apaf-1 apoptosome, primary screen, biochemical, DEVD-Rh110 fluorescence, uHTS; Apoptotic protease-activating factor 1 (Homo sapiens), O14727; inhibition, % at 20 µM; reconstituted apoptosome caspase-3 activity; AID 489030, 2010; 330,000 tested, 0.71% active; active = inhibition of at least 40% at 20 µM;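 also: plate controls were DMSO wells for no effect and DEVD-CHO caspase inhibitor wells for full effect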
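Material: reconstituted apoptosome with Apaf-1, cytochrome c, caspase-9, procaspase-3, dATP / Buffer or medium: pH 7.5 Hepes buffer with CHAPS, BSA, DTT / Also added: cytochrome c with DEVD-Rh110 / Schedule: compound with Apaf-1, dATP, procaspase-3 30 min, then 50 min reaction, room temperature / Technique: rhodamine 110 fluorescence at Ex 480/Em 540 nm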
GSTO1 inh conf – GSTO1 inhibitor hit confirmation, counter-screen for RBBP9 inhibitor project, biochemical, fluorescence polarization, triplicate | shares compounds with GSTO1 inh | recombinant GSTO1, probe fluorescence polarization | inhibition, % at 5.96 µM | 2,400 tested, 54% active;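 active = inhibition above the primary screen's cutoff, its mean inhibition plus 3 SD, cut at about 35% in these data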;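 also: loss of polarization as inhibitors block binding of rhodamine sulfonate ester activity probe; 0% = GSTO1 with DMSO and 100% = wells lacking GSTO1 enzyme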
GSTO1 recomb ABPP – inhibitors of purified human GSTO1, late-stage follow-up, biochemical, gel ABPP, SE-Rh probe, percent inhibition; inhibition, % at 1 µM; shares compounds with GSTO1 inh; 130 tested, 30% active; recombinant GSTO1, gel ABPP SE-Rh probe fluorescence;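 active = inhibition of the enzyme GSTO1 above about 75%, limit read from the data; inactive = inhibition below that limit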
Numbers without * were called inactive; . = no result shown. Compounds with a hit are over-represented: about 2.1% of the library has one in this group of screens.

SMILES | GSTO1 inh | TDP2 inh | PP1 inh | PP5 inh | Apaf1 inhib | GSTO1 inh conf | others
Cc1cc(O)c(C(C)C)cc1N=Cc1ccccc1O | 54* | 1 | -1 | -3 | 36 | 4
O=C1c2ccccc2C(=O)c2c1cccc2N1CCCC1 | 56* | 13 | 0 | 6 | . | 10
COc1ccc(S(=O)(=O)Nc2c(O)ccc3ccccc23)cc1OC | 45* | 21 | -6 | 2 | 11 | 8
Clc1cccc(C2Nc3cccc4cccc(c34)N2)c1 | 32 | 0 | 3 | -6 | 1 | .
Oc1cccc(/C=N/NC(=S)Nc2cccnc2)c1O | 79* | 2 | -1 | 4 | . | 27
N#CC(=C=[N-])c1nc2ccccc2nc1-[n+]1cccc(NC(=O)c2ccccc2)c1 | 59* | -7 | -3 | -1 | -8 | 23
NC(Cc1ccc(F)cc1)c1csc(Nc2cc(Oc3ccccc3)ncn2)n1 (centres undefined) | . | 2 | . | . | . | .
CCC(=O)N1CCc2cc(Br)c(S(=O)(=O)NCCCN(C)Cc3ccccc3)cc21 | . | 2 | . | . | . | .
COc1ccc(-n2nc3c(c2NC(=O)CCl)CSC3)cc1 | 88* | -1 | -4 | -1 | 12 | 92*
COC(=O)C1CN(CCc2ccccc2)CCS(=O)(=O)N1Cc1ccc(OC)cc1 (centres undefined) | . | -7 | . | . | . | .
O=C(CNC(=O)c1ccco1)N=Nc1c(O)[nH]c2ccc([N+](=O)[O-])cc12 | 50* | 15 | -2 | 1 | 5 | 62*
Cc1ccc(/C=N/NC(=O)c2ccncc2)cc1 | -1 | 22 | -2 | 2 | -499 | .
NC1=NN(c2ccccc2)C(=O)C1 | . | -5 | . | . | . | .
COC(=O)CCCC1=CC2=C(c3ccccc3)C(=O)C(C)(OC(=O)C3CCCC3)C(=O)C2=CN1CC1CC1 (centres undefined) | 49* | 23 | 5 | 3 | 21 | 8
COC(=O)C1=C(C)N(Cc2cccc(C(F)(F)F)c2)C(=NCc2ccc(C(F)(F)F)cc2)NC1c1ccccc1C(F)(F)F (centres undefined) | . | -5 | . | . | . | .
COC(=O)NN=C1CCC(c2ccccc2)CC1 (centres undefined) | . | 13 | . | . | -13 | .
Cc1nc2ccc(NC(=O)c3cc(F)cc(F)c3)cc2c(=O)[nH]1 | . | 0 | . | . | . | .
COc1cc(/C=N/NC(=O)CSc2cc(C)c(Br)cc2C)ccc1O | 6 | -6 | 2 | 1 | 10 | .
COc1ccccc1N(O)C1CC(=O)N(c2ccc(Br)cc2)C1=O (centres undefined) | 51* | 16 | 5 | 4 | 15 | 12
O=C(CCl)N1CCN(S(=O)(=O)c2ccc3ccccc3c2)CC1 | 87* | 7 | 0 | -1 | 8 | 94* | GSTO1 recomb ABPP=88*
CC(=O)NC1C(=O)N(CCN2CCOCC2)c2ccc(Cl)cc21 (centres undefined) | . | 6 | . | . | . | .
COC(=O)[C@H](CC(C)C)N(CCCc1cn(Cc2ccc(C)cc2)nn1)S(=O)(=O)c1ccccc1Br | . | -5 | . | . | . | .
CN(Cc1ccccc1F)C(=O)C1C2C=CC3(CN(Cc4ccccc4)C(=O)C13)O2 (centres undefined) | . | 8 | . | . | . | .
CCOC(=O)C(Cc1ccc(O)cc1)NC(=O)CCc1c[nH]c2ccccc12 (centres undefined) | 38* | 2 | 0 | 0 | -1 | 5
COc1cccc(-c2ccc(CC[C@H]3O[C@H]4CC[C@@H](CO)O[C@H]4C[C@H]3NS(C)(=O)=O)cc2)c1 | . | 3 | . | . | . | .
SMILES | GSTO1 inh | TDP2 inh | PP1 inh | PP5 inh | Apaf1 inhib | GSTO1 inh conf | others
c1ccc(-c2ccc(C3=Nn4c(Cn5nnc6ccccc65)nnc4SC3)cc2)cc1 | 56* | -4 | 12 | 5 | 27 | -9
COc1ccccc1Nc1nnc(C)c(=O)[nH]1 | 3 | -5 | 0 | 1 | 2 | .
O=S(=O)(Nc1cccc(-c2ccc(N3CCCCCC3)nn2)c1)c1ccc(F)cc1 | -8 | -3 | 5 | 3 | 15 | .
Cc1[nH][nH]c(=O)c1C(c1ccc(Br)cc1)c1c(C)[nH][nH]c1=O | 16 | -4 | 0 | -4 | 12 | .
O=C(COC(=O)c1ccc([N+](=O)[O-])s1)NC(=O)NCc1ccccc1 | 51* | 21 | -1 | 2 | 33 | 17
O=c1[nH]c(CCl)nc2cc(-c3ccc(F)cc3)sc12 | 97* | 10 | 0 | 1 | 16 | 94* | GSTO1 recomb ABPP=82*
O=C(NCCC(=O)N1CCN(c2ccccc2O)CC1)c1ccc(Br)cc1 | 6 | -4 | -3 | 1 | 2 | .
N#CC(=C=[N-])c1nc2ccccc2nc1-[n+]1cccc(NC(=O)c2ccc(F)cc2)c1 | 59* | 5 | 1 | -1 | 5 | 22
O=C(C(=O)N1CCC(CNC(=O)c2ccccc2F)CC1)c1cc2ccccc2o1 | . | 1 | . | . | . | .
COc1ccc(-n2c(C)cc(/C=C3\C(=O)NN(c4ccccc4)C3=O)c2C)cc1 | -6 | -5 | 5 | 0 | -1 | .
CCN1CCN(S(=O)(=O)c2ccc(Cl)c(C(=O)N(C)Cc3ccccc3)c2)CC1 | . | -1 | -3 | -3 | -7 | .
COc1ccc(NC(=O)NNC(=O)COc2ccc3ccccc3c2)cc1OC | 4 | -15 | -1 | 1 | -1 | .
Cc1c(CCO)c(=O)n2c([nH]c3ccccc32)c1C#N | -6 | -6 | 1 | 2 | 24 | .
CN1CCc2cccc3c2C1Cc1ccc(O)c(O)c1-3 (centres undefined) | 93* | 2 | 1 | 1 | 50* | 9
O=C(CNC(=O)c1ccccc1)NCCc1ccc(O)c(O)c1 | 75* | -18 | 0 | 1 | 2 | 7
CCCNC(=O)C1(C)CCCN(CC(=O)c2ccccc2OC)C1 (centres undefined) | . | 0 | . | . | . | .
COC(=O)CCC(=O)OC1(C)C(=O)C2=CN(C(CO)CO)C(c3ccc(OC)cc3)=CC2=C(Br)C1=O (centres undefined) | 49* | 18 | 7 | 9 | 81* | 51*
COC(=O)[C@]12C[C@H](CC(=O)NCCCCc3ccccc3)C(=O)N(Cc3ccc(Cl)cc3Cl)C1=C[C@H](C1CCCC1)O[C@@H]2C | . | 7 | . | . | . | .
CN(Cc1ccccc1F)C(=O)C1CCCN(c2ncccn2)C1 (centres undefined) | . | 6 | . | . | . | .
COC(=O)c1cc2c(c3c4cc(F)ccc4n(S(=O)(=O)c4ccc(C)cc4)c13)C(=O)N(c1ccc(OC)cc1)C2 | . | -4 | . | . | . | .
CC1=C(C(=O)OCc2ccccc2)C(c2ccccc2OS(=O)(=O)c2ccccc2[N+](=O)[O-])NC(=O)N1CCCC(=O)O (centres undefined) | 58* | 14 | 9 | -3 | 24 | 63*
Cc1ccccc1N(C)C(=O)CN1CCN(c2nc(-c3ccccc3)cs2)CC1 | . | 7 | . | . | . | .
